Data from ChEMBL document CHEMBL1177762, “Identification of a sulfonamide series of CCR2 antagonists” (Bioorg Med Chem Lett, 2010).
pIC50, pKi: −log10 of the molar value.

Tests used:
[1] = biological target: T1, C-C chemokine receptor type 2 (Homo sapiens, UniProt P41597); assay: Antagonist activity at human CCR2 expressed in CHO cells assessed as inhibition of MCP1-induced [35S]-GTPgammaS binding after 3 hrs; type: functional, cell-based
Target sequence in this assay (P41597 whole entry): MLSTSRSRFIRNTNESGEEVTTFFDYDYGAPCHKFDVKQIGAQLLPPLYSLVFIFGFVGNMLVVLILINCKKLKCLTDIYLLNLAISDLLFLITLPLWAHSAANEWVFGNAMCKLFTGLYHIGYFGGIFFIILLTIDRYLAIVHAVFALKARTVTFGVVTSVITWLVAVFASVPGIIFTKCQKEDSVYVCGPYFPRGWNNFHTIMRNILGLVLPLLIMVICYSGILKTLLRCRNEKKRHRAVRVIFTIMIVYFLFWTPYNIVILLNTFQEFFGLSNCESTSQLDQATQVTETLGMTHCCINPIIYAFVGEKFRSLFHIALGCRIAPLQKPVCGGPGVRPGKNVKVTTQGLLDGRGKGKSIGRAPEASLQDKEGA

[2] = biological target: T2, C-C chemokine receptor type 1 (Homo sapiens, UniProt P32246); assay: Antagonist activity at human CCR1 assessed as inhibition of MIP-1-alpha-induced [35S]-GTPgammaS binding after 3 to 4 hrs; type: functional
T2 sequence (P32246 whole entry): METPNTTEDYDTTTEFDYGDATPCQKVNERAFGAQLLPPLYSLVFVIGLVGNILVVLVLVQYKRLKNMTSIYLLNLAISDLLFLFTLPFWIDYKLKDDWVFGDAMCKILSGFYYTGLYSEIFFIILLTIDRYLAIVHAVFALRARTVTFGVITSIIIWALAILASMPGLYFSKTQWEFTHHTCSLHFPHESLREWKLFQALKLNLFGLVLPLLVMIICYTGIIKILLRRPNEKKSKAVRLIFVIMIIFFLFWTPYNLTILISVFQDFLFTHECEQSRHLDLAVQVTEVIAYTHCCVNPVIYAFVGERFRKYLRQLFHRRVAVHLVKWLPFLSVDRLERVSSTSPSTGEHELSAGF

[3] = biological target: C-C chemokine receptor type 2 (Mus musculus, UniProt P51683); assay: Antagonist activity at mouse CCR2; type: functional
Chain of C-C chemokine receptor type 2 (Mus musculus, UniProt P51683) (P51683 whole entry): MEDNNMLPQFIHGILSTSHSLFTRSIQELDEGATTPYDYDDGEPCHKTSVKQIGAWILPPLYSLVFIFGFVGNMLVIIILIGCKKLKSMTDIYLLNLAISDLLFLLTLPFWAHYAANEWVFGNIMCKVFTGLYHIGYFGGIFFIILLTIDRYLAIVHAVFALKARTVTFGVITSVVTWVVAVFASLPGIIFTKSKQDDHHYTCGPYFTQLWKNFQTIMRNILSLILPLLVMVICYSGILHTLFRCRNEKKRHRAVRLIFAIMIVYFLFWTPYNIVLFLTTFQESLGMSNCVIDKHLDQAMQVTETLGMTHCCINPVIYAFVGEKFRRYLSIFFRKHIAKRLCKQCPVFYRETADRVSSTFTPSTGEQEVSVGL

[4] = biological target: C-C chemokine receptor type 1 (Homo sapiens) (UniProt P32246); assay: Antagonist activity at human CCR1
[5] = biological target: C-C chemokine receptor type 5 (Homo sapiens, UniProt P51681); assay: Antagonist activity at CCR5 at 10 uM; type: functional; design: scale not given: the % may be the effect or the level left
Chain of C-C chemokine receptor type 5 (P51681 whole entry, looked up): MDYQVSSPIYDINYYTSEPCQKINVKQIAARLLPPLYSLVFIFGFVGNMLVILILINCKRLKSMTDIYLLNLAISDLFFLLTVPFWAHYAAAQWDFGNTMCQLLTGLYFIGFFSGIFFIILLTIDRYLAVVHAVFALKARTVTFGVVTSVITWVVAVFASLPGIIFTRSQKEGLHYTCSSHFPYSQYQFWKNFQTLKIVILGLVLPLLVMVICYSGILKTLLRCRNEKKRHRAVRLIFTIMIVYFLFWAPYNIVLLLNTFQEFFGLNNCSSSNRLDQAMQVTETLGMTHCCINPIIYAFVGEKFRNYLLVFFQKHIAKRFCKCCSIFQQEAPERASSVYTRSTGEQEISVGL

[6] = Clearance in rat; type: ADME, organism-based; conditions: in vivo
[7] = biological target: Voltage-gated inwardly rectifying potassium channel KCNH2 (Homo sapiens, UniProt Q12809); assay: Binding affinity to human ERG by fluorescence-polarization binding assay
Chain of Voltage-gated inwardly rectifying potassium channel KCNH2 (Q12809 whole entry): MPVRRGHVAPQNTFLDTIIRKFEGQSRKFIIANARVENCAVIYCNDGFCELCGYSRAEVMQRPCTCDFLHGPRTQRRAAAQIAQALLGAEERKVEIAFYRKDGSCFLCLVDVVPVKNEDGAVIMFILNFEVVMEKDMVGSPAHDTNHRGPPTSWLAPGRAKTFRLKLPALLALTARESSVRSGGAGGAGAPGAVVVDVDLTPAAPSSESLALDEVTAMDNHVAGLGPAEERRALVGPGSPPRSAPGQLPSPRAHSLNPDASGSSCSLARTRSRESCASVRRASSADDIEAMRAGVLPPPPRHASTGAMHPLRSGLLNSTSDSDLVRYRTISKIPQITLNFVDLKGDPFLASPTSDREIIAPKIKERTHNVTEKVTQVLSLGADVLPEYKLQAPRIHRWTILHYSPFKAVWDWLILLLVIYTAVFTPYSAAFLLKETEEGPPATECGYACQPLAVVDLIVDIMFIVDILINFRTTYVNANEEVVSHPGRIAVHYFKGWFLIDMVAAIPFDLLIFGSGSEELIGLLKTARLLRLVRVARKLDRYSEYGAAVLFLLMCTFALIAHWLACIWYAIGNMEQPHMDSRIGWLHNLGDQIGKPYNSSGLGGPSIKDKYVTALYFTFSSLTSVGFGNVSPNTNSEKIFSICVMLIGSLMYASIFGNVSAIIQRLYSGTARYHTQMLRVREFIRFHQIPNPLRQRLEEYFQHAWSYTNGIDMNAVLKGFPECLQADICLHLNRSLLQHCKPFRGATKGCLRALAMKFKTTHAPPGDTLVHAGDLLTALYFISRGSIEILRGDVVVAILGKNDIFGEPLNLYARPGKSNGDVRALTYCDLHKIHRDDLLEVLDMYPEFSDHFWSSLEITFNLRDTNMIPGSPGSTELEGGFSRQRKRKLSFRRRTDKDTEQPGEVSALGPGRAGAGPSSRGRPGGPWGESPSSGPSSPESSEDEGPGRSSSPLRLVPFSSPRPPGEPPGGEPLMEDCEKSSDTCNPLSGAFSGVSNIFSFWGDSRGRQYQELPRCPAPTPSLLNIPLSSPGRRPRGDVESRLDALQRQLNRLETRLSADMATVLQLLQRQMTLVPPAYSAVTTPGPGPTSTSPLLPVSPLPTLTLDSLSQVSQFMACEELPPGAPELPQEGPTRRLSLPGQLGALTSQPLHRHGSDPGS

[8] = Lipophilicity, log D of the compound; type: physicochemical; conditions: octanol/water
[9] = biological target: T1, C-C chemokine receptor type 2; assay: Antagonist activity at CCR2 in human THP1 cells assessed as inhibition of CCL2-induced chemotaxis at 1 uM in presence of 0.1% human serum; type: functional, cell-based; conditions: THP-1
Outline: (§1)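 Boyden chamber (48-well) chemotaxis of THP-1 cells stimulated with CCL2. Foetal bovine serum or human serum was added to the assay buffer.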
Target sequence in this assay (P41597 whole entry, looked up): as the sequence (P41597 whole entry) above

[10] = Half life in iv dosed in rat; type: ADME, organism-based; conditions: in vivo
[11] = biological target: T3, C-C chemokine receptor type 4 (Homo sapiens, UniProt P51679); assay: Antagonist activity at CCR4; type: functional
T3 sequence (P51679 whole entry): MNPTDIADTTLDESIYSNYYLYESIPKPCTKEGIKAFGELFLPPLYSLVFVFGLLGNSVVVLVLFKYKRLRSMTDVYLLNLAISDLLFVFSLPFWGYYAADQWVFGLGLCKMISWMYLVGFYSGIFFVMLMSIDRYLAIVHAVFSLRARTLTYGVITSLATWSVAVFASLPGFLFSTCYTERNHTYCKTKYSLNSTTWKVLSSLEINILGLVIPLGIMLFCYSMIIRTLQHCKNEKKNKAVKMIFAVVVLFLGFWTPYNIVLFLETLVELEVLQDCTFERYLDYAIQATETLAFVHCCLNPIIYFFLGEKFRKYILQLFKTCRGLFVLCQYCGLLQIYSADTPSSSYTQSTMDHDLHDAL

Rattus norvegicus = species on record: Rattus norvegicus; assay: Volume of distribution in rat; type: ADME, organism-based; conditions: in vivo
[12] = biological target: T1, C-C chemokine receptor type 2; assay: Antagonist activity at CCR2 in human THP1 cells assessed as inhibition of CCL2-induced chemotaxis at 1 uM in presence of 1% human serum; type: functional, cell-based; conditions: THP-1; outline: as §1
Target sequence in this assay (P41597 whole entry, looked up): as the sequence (P41597 whole entry) above

[13] = Oral bioavailability in rat; type: ADME, organism-based; conditions: in vivo
[14] = biological target: T1, C-C chemokine receptor type 2; assay: Antagonist activity at CCR2 in human THP1 cells assessed as inhibition of CCL2-induced chemotaxis at 10 uM in presence of 1% human serum; type: functional, cell-based; conditions: THP-1; outline: as §1
Target sequence in this assay (P41597 whole entry, looked up): as the sequence (P41597 whole entry) above

O=C(O)c1ccccc1Oc1ncncc1NS(=O)(=O)c1ccc(Cl)c(Cl)c1
pKi [1]: 6.40

O=C(O)c1ccccc1Oc1c(F)cc(C(F)(F)F)cc1NS(=O)(=O)c1ccc(Cl)cc1
pKi [1]: 7.50 | pKi [2]: 6.90 | pKi [3]: 6.60

Cc1cccc(NS(=O)(=O)c2ccc(Cl)cc2)c1Oc1ccccc1C(=O)O
pKi [1]: < 5.50 | pKi [4]: < 5.50

O=C(O)c1c(F)cccc1Oc1ccc(C(F)(F)F)cc1NS(=O)(=O)c1ccc(Cl)cc1
pKi [1]: 6.90 | pKi [2]: 6.90 | pKi [3]: 6.00

O=C(NCCO)c1ccccc1Oc1ncc(Cl)cc1NS(=O)(=O)c1ccc(Cl)c(Cl)c1
Activity [5]: < 10% | pKi [1]: 7.60 | clearance [6]: 13 mL/min/kg | pIC50 [7]: < 4.20 | logD [8]: 2.1 | inhibition [9]: 31% | half-life [10]: 1.1 h | pKi [11]: 5.80 | Vd (Rattus norvegicus): 0.47 L/kg | inhibition [12]: 0% | bioavailability [13]: 37%

O=C(O)c1c(F)cccc1Oc1ncc(Cl)cc1NS(=O)(=O)c1ccc(Cl)c(Cl)c1
pKi [1]: 8.70

O=C(O)c1ccccc1Oc1nccnc1NS(=O)(=O)c1ccc(Cl)c(Cl)c1
pKi [1]: 6.10

O=C(O)c1ccccc1Oc1ccccc1NS(=O)(=O)c1ccc(Cl)cc1
pKi [1]: 6.60 | pKi [2]: 6.50 | pKi [3]: 5.70

CS(=O)(=O)c1ccc(Oc2ccccc2C(=O)O)c(NS(=O)(=O)c2ccc(Cl)cc2)c1
pKi [1]: < 5.50

O=C(O)c1ccccc1Oc1ccc(Cl)cc1NS(=O)(=O)c1ccccc1
pKi [1]: 6.80

O=C(O)c1ccccc1Oc1ccc(Cl)cc1NS(=O)(=O)c1cccc(Cl)c1
pKi [1]: 8.10

O=C(O)c1ccccc1Oc1ccc(F)cc1NS(=O)(=O)c1ccc(Cl)cc1
pKi [1]: 7.40 | inhibition [14]: 52% | pKi [4]: 6.60

O=C(O)c1ccccc1Oc1cnccc1NS(=O)(=O)c1ccc(Cl)c(Cl)c1
pKi [1]: 7.30 | inhibition [9]: 15% | inhibition [12]: 0%

O=C(O)c1ccccc1Oc1ccc(C(F)(F)F)cc1NS(=O)(=O)c1ccc(Cl)cc1
pKi [1]: 6.10 | pKi [2]: 6.30 | pKi [3]: 5.80

N#Cc1ccc(Oc2ccccc2C(=O)O)c(NS(=O)(=O)c2ccc(Cl)cc2)c1
pKi [1]: 7.20 | pKi [4]: 6.00

O=C(O)c1cncc(Oc2ncc(Cl)cc2NS(=O)(=O)c2ccc(Cl)c(Cl)c2)c1
pKi [1]: 8.00 | logD [8]: -0.67 | inhibition [9]: 17% | inhibition [12]: 0%
